Shown are actives, neighbours in structure and some others; about 2.2% of the full set was active somewhere.
UBC13 inh: UBC13 polyubiquitin chain formation inhibitors, primary screen, biochemical, TR-FRET, uHTS; Ubiquitin-conjugating enzyme E2 N (Homo sapiens), P61088; inhibition, % at 20 µM; actives 0.47% (n = 330,000); in the data active = inhibition above about 45%, passing the limit was not always enough
PAD4 inh: human PAD4 inhibitors, primary screen, biochemical, fluorescence polarization, 1536-well format. inhibition, % at 6.36 µM. AID 485272, 2010. recombinant PAD4, RCA probe fluorescence polarization. actives 0.41% (n = 330,000). Protein-arginine deiminase type-4 (Homo sapiens), Q9UM07;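 active = percent inhibition above a cutoff equal to the mean of all tested compounds plus 3 SD, cut at about 15% in these data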;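 also: 0% = PAD4 with RCA probe and DMSO and 100% = probe without PAD4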
Target sequence (Q9UM07 whole entry, looked up): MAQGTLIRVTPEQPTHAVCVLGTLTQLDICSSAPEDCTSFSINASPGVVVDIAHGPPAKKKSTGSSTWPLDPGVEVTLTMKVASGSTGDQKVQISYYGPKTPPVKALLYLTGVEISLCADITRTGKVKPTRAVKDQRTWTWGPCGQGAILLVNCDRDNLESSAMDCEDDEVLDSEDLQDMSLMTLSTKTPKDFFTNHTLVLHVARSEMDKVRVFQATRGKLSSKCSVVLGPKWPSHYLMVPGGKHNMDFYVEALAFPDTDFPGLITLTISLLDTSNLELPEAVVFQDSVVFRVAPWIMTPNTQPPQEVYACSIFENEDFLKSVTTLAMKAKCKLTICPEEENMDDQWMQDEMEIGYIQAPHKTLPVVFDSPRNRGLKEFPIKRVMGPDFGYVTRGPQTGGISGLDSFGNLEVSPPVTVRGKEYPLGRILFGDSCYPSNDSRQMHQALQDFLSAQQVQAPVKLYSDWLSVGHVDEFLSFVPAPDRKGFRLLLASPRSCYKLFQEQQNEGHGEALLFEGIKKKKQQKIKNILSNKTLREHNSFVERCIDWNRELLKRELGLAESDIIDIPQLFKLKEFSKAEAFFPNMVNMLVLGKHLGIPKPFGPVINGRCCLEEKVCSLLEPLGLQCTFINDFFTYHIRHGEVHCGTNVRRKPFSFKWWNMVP
Rin1 Abl inh: inhibitors of Rin1-Abl protein binding, primary screen, biochemical, TR-FRET; inhibition, % at 7.35 µM; actives 0.4% (n = 360,000); Tyrosine-protein kinase ABL1 (Homo sapiens) + Ras and Rab interactor 1 (Homo sapiens), …; in the data active = inhibition above about 5%, passing the limit was not always enough
SUMO HTRF inh: inhibitors of in vitro SUMOylation cascade, primary screen, biochemical, HTRF, uHTS | SUMO-conjugating enzyme UBC9 (Homo sapiens), P63279 | HTRF SUMOylation assay, SAE1/SAE2 + UBC9 | inhibition, % at 35 µM | actives 0.36% (n = 290,000); in the data active = inhibition above about 50%, passing the limit was not always enough
Apaf1 inhib: inhibitors of human Apaf-1 apoptosome, primary screen, biochemical, DEVD-Rh110 fluorescence, uHTS | AID 489030, 2010 | reconstituted apoptosome caspase-3 activity | actives 0.71% (n = 330,000) | Apoptotic protease-activating factor 1 (Homo sapiens), O14727 | inhibition, % at 20 µM; active = inhibition of at least 40% at 20 µM;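 also: plate controls were DMSO wells for no effect and DEVD-CHO caspase inhibitor wells for full effect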
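Assay system – apoptosome proteins · Medium – Hepes buffer, pH 7.5 · Also added – cytochrome c with DEVD-Rh110 · Timing – 30 min compound preincubation, 50 min activation, room temperature · Detection – Rh110 fluorescence, excitation 480 nm, emission 540 nm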
GSTO1 inh: inhibitors of recombinant GSTO1, primary screen, counter-screen for RBBP9 inhibitor project, biochemical, fluorescence polarization; inhibition, % at 5.96 µM; activity-based probe fluorescence polarization; actives 1.1% (n = 300,000);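 active = inhibition above the campaign mean inhibition plus 3 SD, cut at about 35% in these data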;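 also: 0% = GSTO1-1 with DMSO and 100% = wells lacking GSTO1-1 enzyme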
Rin1-Abl confirm: Rin1-Abl binding inhibitor retest, confirmation, biochemical, TR-FRET; purified proteins; actives 49% (n = 1,300); shares compounds with Rin1 Abl inh; inhibition, % at 7.35 µM; in the data active = inhibition above about 6.5%
GFP quench-1: GFP fluorescence inhibitors and quenchers, artefact control for Rin1-Abl interaction inhibitor project, biochemical; shares compounds with Rin1 Abl inh; inhibitors/quenchers counterscreen; inhibition, % at 6.75 µM; actives 8.5% (n = 1,300); in the data active = inhibition above about 6.5%;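 also: ABL1-eGFP fusion protein alone without its partner RIN1-SBP; 0% = protein with vehicle and 100% = wells lacking protein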
GFP quench dose: GFP fluorescence inhibitors and quenchers, dose response, artefact control for Rin1-Abl interaction inhibitor project, biochemical; shares compounds with Rin1 Abl inh; GFP fluorescence interference/quenching counterscreen; IC50, µM; 230 tested, under 10 active;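 also: ABL1-eGFP fusion protein alone without its RIN1 binding partner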
GFP quench-2: GFP fluorescence inhibitors and quenchers, late-stage follow-up, artefact control for Rin1-Abl interaction inhibitor project, biochemical, dose response; shares compounds with Rin1 Abl inh; GFP fluorescence quenching counterscreen; IC50, µM; 25 tested, under 10 active; AID 602397, 2012
Numbers without * were called inactive. Unless noted, no rule for the calls is given here.

Screening Cc1ccc2oc(-c3ccccc3C(=O)O)cc(=O)c2c1 returned UBC13 inh 4, PAD4 inh 2, Rin1 Abl inh -2, SUMO HTRF inh 24, Apaf1 inhib -11 and GSTO1 inh -3.
`C[C@@H](NCCc1ccc(O)cc1)[C@@H](O)c1ccc(O)cc1` gave UBC13 inh 15, PAD4 inh -5, Rin1 Abl inh -2, Apaf1 inhib -6 and GSTO1 inh 1.
For CCN(C(=O)CN1C(=O)COc2ccc(S(=O)(=O)N3CCOCC3)cc21)c1ccc(OC)cc1 the results were UBC13 inh -2, PAD4 inh -2, Rin1 Abl inh 8.2*, Apaf1 inhib -8, GSTO1 inh -7, Rin1-Abl confirm 11* and GFP quench-1 0.
Screening CCCOc1ccccc1NC(=O)/C=C/c1ccc(OC)c(S(=O)(=O)N2CCOCC2)c1 returned Rin1 Abl inh -6.
For CCOC(=O)c1ccc2ncc(C(=O)OCC)c(NCCN(C)C)c2c1 the results were UBC13 inh 11, PAD4 inh 1, Rin1 Abl inh 7.9*, Apaf1 inhib 11, GSTO1 inh -6, Rin1-Abl confirm -1 and GFP quench-1 1.
CC(C)(C(=O)N1CCC1(C)C(=O)Nc1ccccc1Br)c1ccccc1 (configuration not stated) was read as Rin1 Abl inh 0.
For O=c1cc(-c2c(F)c(F)c(F)c(F)c2F)oc2ccccc12 the results were UBC13 inh 6, PAD4 inh 5, Rin1 Abl inh -3, SUMO HTRF inh 9, Apaf1 inhib 4 and GSTO1 inh -59.
Cc1ccccc1OCCNCC(C)O (configuration not stated) was read as UBC13 inh 14, PAD4 inh 0, Rin1 Abl inh 9.0*, SUMO HTRF inh 1, Apaf1 inhib -31, GSTO1 inh 4, Rin1-Abl confirm -1 and GFP quench-1 0.
Screening CN1CCc2nc(SCC(=O)Nc3ccc(OC(F)(F)F)cc3)c(C#N)c(-c3cccs3)c2C1 returned UBC13 inh -2, PAD4 inh -4, Rin1 Abl inh 1, SUMO HTRF inh 16, Apaf1 inhib 23 and GSTO1 inh -7.
CCOc1ncccc1C(=O)NNC(=O)c1cccc(S(=O)(=O)N2CCOCC2)c1 was read as UBC13 inh 6, PAD4 inh 2, Rin1 Abl inh 0 and Apaf1 inhib -11.
CCCc1ncc(CN2CCC(C(=O)Nc3cccc(-c4cscn4)c3)CC2)cn1 was read as UBC13 inh -4, PAD4 inh -2, Rin1 Abl inh 36*, SUMO HTRF inh 14, Apaf1 inhib 0, GSTO1 inh -7, Rin1-Abl confirm 19*, GFP quench-1 0 and GFP quench dose >68.
Cc1ccc(C(=O)N/N=C\c2ccc(Br)o2)o1 was read as UBC13 inh -21, PAD4 inh -2, Rin1 Abl inh -1, SUMO HTRF inh -1, Apaf1 inhib -16 and GSTO1 inh -2.
Screening CCOc1ccc(S(=O)(=O)N2CCN(C)CC2)c(C)c1C returned UBC13 inh 4, PAD4 inh -5, Rin1 Abl inh 5.8*, SUMO HTRF inh 22, Apaf1 inhib 6, GSTO1 inh -1, Rin1-Abl confirm 0 and GFP quench-1 -1.
For CCN(CC)c1ccc(C=NN2CCCCCC2)cc1 the results were Rin1 Abl inh 33*, Rin1-Abl confirm -2 and GFP quench-1 1.
CC(=O)Nc1ccc(NC(=O)C2CCN(C(=O)c3cccs3)CC2)cc1 was read as UBC13 inh -14, PAD4 inh -9, Rin1 Abl inh 47*, SUMO HTRF inh -1, Apaf1 inhib 2, GSTO1 inh -1, Rin1-Abl confirm 71*, GFP quench-1 -5, GFP quench dose >68 and GFP quench-2 >68.
For CCCCOc1ccc(C(=O)N(Cc2ccco2)C2CCS(=O)(=O)C2)cc1 (configuration not stated) the results were UBC13 inh 1, PAD4 inh -2, Rin1 Abl inh 9.6*, SUMO HTRF inh 8, Apaf1 inhib -1, GSTO1 inh 2, Rin1-Abl confirm 2 and GFP quench-1 -2.
COc1ccc(CNc2ccccc2)cc1Br was read as UBC13 inh 2, PAD4 inh -1, Rin1 Abl inh 1, SUMO HTRF inh 14, Apaf1 inhib 18 and GSTO1 inh -7.
COC(=O)c1cccc(NC(=O)c2ccc[n+]([O-])c2)c1 was read as UBC13 inh -4, PAD4 inh -1, Rin1 Abl inh 17*, SUMO HTRF inh 5, Apaf1 inhib -2, GSTO1 inh 3, Rin1-Abl confirm 23*, GFP quench-1 1 and GFP quench dose >67.
`S=C(NCCN1CCOCC1)N/N=C/c1cccs1` gave UBC13 inh -6, PAD4 inh 5, Rin1 Abl inh -2, SUMO HTRF inh -1, Apaf1 inhib 1 and GSTO1 inh 15.
`Nc1nc(N)c2cc(Sc3ccc(Cl)cc3)ccc2n1` gave Rin1 Abl inh 4.
CCOC(=O)C1=C(C)c2ccccc2OC1(CC)C(=O)OCC (configuration not stated) was read as PAD4 inh -3, Rin1 Abl inh -2 and Apaf1 inhib 13.
For O=C1CC(Nc2ccc(N3CCOCC3)cc2)C(=O)N1c1ccccc1 (configuration not stated) the results were UBC13 inh 1, PAD4 inh 7, Rin1 Abl inh 0, SUMO HTRF inh 15, Apaf1 inhib -5 and GSTO1 inh 1.
`Cc1ccc(NC(=O)CSc2nnc(COc3ccccc3F)n2N)cc1S(=O)(=O)N1CCOCC1` gave Rin1 Abl inh 0.
